Assay outcomes: PubChem BioAssay, Sanford-Burnham Center for Chemical Genomics
HKDC1 inhibitor: HKDC1 hexokinase inhibitors, primary screen, biochemical, fluorescence, uHTS | Q2TB90 | recombinant HKDC1, G6PDH/diaphorase resazurin coupled fluorescence | inhibition, % at 20 µM | 340,000 tested, 0.16% active;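 active = inhibition above about 35% when tested at 20 µM, limit read from the data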;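 also: plate controls were DMSO wells with enzyme for no effect and DMSO wells lacking enzyme for full effect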
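Incubation: 90 min at room temperature in dark / Material: recombinant HKDC1 (HK5) hexokinase enzyme, produced in-house / Quantity: enzyme 5 µg/mL final / Compound: one dose of 20 µM, 1% DMSO / Reagent: glucose and ATP substrates / Buffer or medium: Tris pH 8.0 buffer with MgCl2, Tween-20, BSA, BME / Technique: resorufin fluorescence at 613 nm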
G6PDH counter: L. mesenteroides G6PDH inhibitors, counter-screen for G6PDH-coupled screening assays, biochemical, Leuconostoc mesenteroides enzyme; glucose-6-phosphate dehydrogenase [Leuconostoc mesenteroides]; Purified L. mesenteroides G6PDH, diaphorase/resazurin coupled fluorescence, 45 min; inhibition, % at 5 µM; 200,000 tested, 0.12% active; AID 1020, 2008; in the data active = inhibition above about 50%
Diaph inh CS: diaphorase inhibitors and chemical oxidizers, primary screen, counter-screen for diaphorase-coupled primary assays, biochemical, uHTS, resorufin fluorescence. diaphorase resazurin-to-resorufin fluorescence, NADH, 16 min; bacterial (C. kluyveri) enzyme, not human. inhibition, % at 20 µM. 190,000 tested, 0.69% active;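 active = primary screen inhibition at 20 µM above a set limit, cut at about 50% in these data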;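 also: plate controls were DMSO with full reaction for no effect and wells lacking NADH for full effect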
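System: Bacterial diaphorase enzyme (C. kluyveri) | Incubation: 16-min room-temperature incubation before reading | Benchmarks: No-NADH positive control and DMSO neutral control | Measured by: Resorufin fluorescence 544/590 nm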
PfGluPho inh: PfG6PD enzyme inhibitors, primary screen, biochemical, fluorescence intensity, uHTS. glucose-6-phosphate dehydrogenase-6-phosphogluconolactonase (Plasmodium falciparum 3D7). AID 504690, 2011. inhibition, % at 20 µM. PfGluPho enzyme, NADPH resazurin-diaphorase fluorescence. 350,000 tested, 0.78% active;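 active = inhibition reaching at least a set limit at 20 µM in the primary screen, cut at about 59% in these data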;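 also: 0% = DMSO wells with substrate and 100% = DMSO wells lacking glucose-6-phosphate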
PfGluPho conf: PfG6PD inhibitors, hit retest, confirmation, biochemical, fluorescence intensity, single concentration; shares compounds with PfGluPho inh; recombinant PfGluPho, NADPH-diaphorase-resazurin fluorescence; inhibition, % at 20 µM; 2,400 tested, 34% active; AID 504753, 2011;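 active = inhibition of at least 50% at 20 µM in any single replicate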;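 also: 0% = DMSO with substrate and 100% = DMSO lacking glucose-6-phosphate substrate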
Diaph ctr 10uM: diaphorase inhibitors and chemical oxidizers, confirmation, counter-screen for P. falciparum G6PD inhibitor project, biochemical, fluorescence intensity, 10 µM NADPH. shares compounds with PfGluPho inh. diaphorase-coupled resazurin reduction, NADPH 10 uM. inhibition, % at 20 µM. 820 tested, 39% active. AID 504862, 2011;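 active = average inhibition reaching 50% or more with the compound at 20 µM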;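 also: resorufin red fluorescence formed as diaphorase reduces resazurin using NADPH; 0% = DMSO with enzyme and 100% = DMSO without enzyme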
Diaph ctr 30uM: diaphorase inhibitors and chemical oxidizers, confirmation, counter-screen for P. falciparum G6PD inhibitor project, biochemical, fluorescence intensity, 30 µM NADPH. shares compounds with PfGluPho inh. Diaphorase/resazurin coupled assay, resorufin fluorescence. inhibition, % at 20 µM. 820 tested, 29% active. AID 504863, 2011;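 active = inhibition averaging 50% or more, tested at 20 µM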;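 also: 0% = DMSO with enzyme and 100% = DMSO wells lacking diaphorase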
* = called active by the depositor. Hits are enriched below; roughly 1.2% of the tested compounds scored in any of these assays.

`CCC1=NN2C(=N)/C(=C\c3cccn3-c3ccc(Cl)cc3)C(=O)N=C2S1` gave HKDC1 inhibitor -10, G6PDH counter -9, Diaph inh CS 25 and PfGluPho inh -11.
Screening Clc1ccc2[nH]c3c(c2c1)CCc1cn[nH]c1-3 returned HKDC1 inhibitor -5, G6PDH counter 3, Diaph inh CS 26 and PfGluPho inh 17.
Brc1ccc2nc(-c3c[nH]c4ccccc34)cn2c1 was read as HKDC1 inhibitor 0, G6PDH counter -1, Diaph inh CS 17, PfGluPho inh 93* and PfGluPho conf 32.
Screening O=C(Nc1ccccc1)c1nnsc1S(=O)c1ccc(Cl)cc1 (centres undefined) returned HKDC1 inhibitor 17, G6PDH counter -1, Diaph inh CS 24, PfGluPho inh 64* and PfGluPho conf 18.
Screening CCc1[nH]c(=O)c(C#N)c2c1CCCC2 returned HKDC1 inhibitor -4, G6PDH counter -2, Diaph inh CS -10 and PfGluPho inh 3.
`O=C(O)Cc1ccc(NS(=O)(=O)c2ccc3c(c2)OCCO3)cc1` gave PfGluPho inh -7.
For O=C(Nc1ccc(N2CCCC2)c(Cl)c1)c1ccc2c(c1)OCCO2 the results were HKDC1 inhibitor 1, PfGluPho inh 67* and PfGluPho conf 9.
Screening CC1(C)COC(c2cc3c(cc2Br)OCO3)OC1 returned HKDC1 inhibitor 7 and PfGluPho inh -20.
COc1ccc(N(CCN2C(=O)c3ccccc3C2=O)C(=O)c2cccc([N+](=O)[O-])c2)cc1 was read as HKDC1 inhibitor -1, G6PDH counter 24, Diaph inh CS 6 and PfGluPho inh 3.
For N#Cc1cc2c([nH]c1=S)CCCCCC2 the results were HKDC1 inhibitor -1, G6PDH counter 4, Diaph inh CS 14, PfGluPho inh 63* and PfGluPho conf 22.
COC(=O)c1sc(NC(=S)NNC(=O)c2c(Br)c(C)nn2C)c(C(=O)OC)c1C was read as HKDC1 inhibitor -5, PfGluPho inh 61* and PfGluPho conf 38.
`Cc1cccc(C(=O)Nc2sc3c(c2C(=O)O)CCC3)c1` gave HKDC1 inhibitor 3, PfGluPho inh 60* and PfGluPho conf 18.
For C/C=C(\C)C(=O)NCCN1C2=NC[C@@H](Cc3ccccc3)N2C[C@@H]1Cc1ccc(OC)cc1 the results were HKDC1 inhibitor -2 and PfGluPho inh -4.
Screening CCN(CC)C(=O)CSc1nc(-c2cccs2)cc(-c2cccs2)c1C#N returned HKDC1 inhibitor 4, G6PDH counter -2, Diaph inh CS 6, PfGluPho inh 70* and PfGluPho conf 15.
`COc1cc(/C=C/C(=O)Nc2nnc(CC(C)(C)C)s2)cc(OC)c1OC` gave HKDC1 inhibitor -19, G6PDH counter 10, Diaph inh CS 3, PfGluPho inh 59* and PfGluPho conf 35.
COc1ccccc1N1CCN(Cc2ccc(OC)c(OC)c2OC)CC1 was read as HKDC1 inhibitor 1, G6PDH counter 3, Diaph inh CS 1 and PfGluPho inh -17.
O=C(O)c1ccc(-n2c(-c3cc(-c4ccco4)[nH]n3)n[nH]c2=S)cc1 was read as HKDC1 inhibitor -2, G6PDH counter 4, Diaph inh CS 38, PfGluPho inh 59*, PfGluPho conf 56*, Diaph ctr 10uM -3 and Diaph ctr 30uM -1.
`CCOC(=O)NC1(NC(C)C)Oc2ccccc2O1` gave HKDC1 inhibitor 1, G6PDH counter 14, Diaph inh CS 5 and PfGluPho inh 26.
Screening O=C1CCCC(=O)C1C(c1ccc(Cl)cc1)C1C(=O)CCCC1=O returned HKDC1 inhibitor 5, PfGluPho inh 77* and PfGluPho conf 47.
`CC(=O)Oc1ccc(-c2csc(Nc3ccc(S(N)(=O)=O)cc3)n2)cc1` gave HKDC1 inhibitor -8, G6PDH counter 14, PfGluPho inh 62* and PfGluPho conf 11.
For N#Cc1cc2ccc(N3CCOCC3)cc2cc1C#N the results were HKDC1 inhibitor 20, G6PDH counter 48, Diaph inh CS 16, PfGluPho inh 63* and PfGluPho conf 29.
`CCOC(=O)C1=C(C2=CCCCC2)c2ccc(OC)cc2N(S(=O)(=O)C(F)(F)F)C1C(=O)OCC` (centres undefined) gave HKDC1 inhibitor 4 and PfGluPho inh 20.
COC(=O)Cc1sc(-c2ccccn2)nc1-c1ccccc1 was read as HKDC1 inhibitor -14, G6PDH counter -1, Diaph inh CS 18, PfGluPho inh 63* and PfGluPho conf 23.
CC1CCCCC12NC(=O)N(CC(=O)N1CCN(Cc3ccc(C#N)cc3)CC1)C2=O (centres undefined) was read as HKDC1 inhibitor -6 and PfGluPho inh -10.
Cn1c(=O)c2[nH]c(-c3ccccc3)c(O)c2n(C)c1=O was read as HKDC1 inhibitor 1, G6PDH counter -3, Diaph inh CS 47, PfGluPho inh 71*, PfGluPho conf 59*, Diaph ctr 10uM -2 and Diaph ctr 30uM 10.
Screening COc1ccc(CNC(=O)CN2C(=O)COc3ccc(S(=O)(=O)N4CCC(C)CC4)cc32)cc1 returned HKDC1 inhibitor -3 and PfGluPho inh -1.
O=C(Nc1ccc(NC(=O)c2cccc([N+](=O)[O-])c2)cc1)c1cccc([N+](=O)[O-])c1 was read as HKDC1 inhibitor 0 and PfGluPho inh 7.
Screening CCc1c(C(=O)Nc2ccccc2)c(C)[nH]c(=S)c1C#N returned HKDC1 inhibitor 6, G6PDH counter 0, Diaph inh CS 15, PfGluPho inh 59*, PfGluPho conf 54*, Diaph ctr 10uM -29 and Diaph ctr 30uM -20.
